Activity calls are given as the source filed them. No cut-off for these calls is given here.
Biological target: T1, Cannabinoid receptor 2 (Homo sapiens, UniProt P34972)
Experiment: Agonist activity at human CB2R expressed in CHO cell membranes after 90 mins by [35S]GTPgammaS assay
Type: functional, Membrane
Conditions: not given
Outline: (§1)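 In-house CHO membranes expressing hCB1 or hCB2 (10 µg) in 50 mM Tris-HCl, 3 mM MgCl2, 0.2 mM EDTA, 100 mM NaCl, 0.5% fatty-acid-free BSA, pH 7.4, with 10 μM GDP and 0.1 nM [35S]GTPγS. Incubated 90 min at 30 °C; antagonist pre-incubated 30 min. Nonspecific binding with 10 μM GTPγS; bound label by filtration and counting; ≥3 experiments in triplicate.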

T1 sequence (P34972 whole entry): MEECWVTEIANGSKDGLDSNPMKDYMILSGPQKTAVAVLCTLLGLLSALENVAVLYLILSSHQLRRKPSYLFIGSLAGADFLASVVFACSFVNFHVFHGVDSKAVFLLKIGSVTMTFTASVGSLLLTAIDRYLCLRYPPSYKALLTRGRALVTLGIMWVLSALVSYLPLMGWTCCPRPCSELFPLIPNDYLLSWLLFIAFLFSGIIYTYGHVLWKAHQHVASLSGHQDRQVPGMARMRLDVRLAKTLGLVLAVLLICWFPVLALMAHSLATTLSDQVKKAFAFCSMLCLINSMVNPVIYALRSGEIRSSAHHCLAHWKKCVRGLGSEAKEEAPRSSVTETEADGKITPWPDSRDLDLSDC

| SMILES | EC50 [nM] |
| --- | --- |
| Cc1c(Cl)cc(C(=O)NC2CCCCCC2)c(=O)n1Cc1ccc(F)cc1 | 3.3 |
| Cc1ccc(C(=O)NC2CCCCCC2)c(=O)n1Cc1ccc(F)cc1 | 4.15 |
| Cc1ccc(C(=O)NC2CCCCCC2)c(OCc2ccc(F)cc2)n1 | 11.6 |
| Cc1nc(OCc2ccc(F)cc2)c(C(=O)NC2CCCCCC2)cc1Br | 31.6 |
| Cc1c(F)cc(C(=O)NC2CCCCCC2)c(=O)n1Cc1ccc(F)cc1 | 24.4 |

Biological target: Cannabinoid receptor 2 (Mus musculus) (UniProt P47936)
Sequence (P47936 whole entry): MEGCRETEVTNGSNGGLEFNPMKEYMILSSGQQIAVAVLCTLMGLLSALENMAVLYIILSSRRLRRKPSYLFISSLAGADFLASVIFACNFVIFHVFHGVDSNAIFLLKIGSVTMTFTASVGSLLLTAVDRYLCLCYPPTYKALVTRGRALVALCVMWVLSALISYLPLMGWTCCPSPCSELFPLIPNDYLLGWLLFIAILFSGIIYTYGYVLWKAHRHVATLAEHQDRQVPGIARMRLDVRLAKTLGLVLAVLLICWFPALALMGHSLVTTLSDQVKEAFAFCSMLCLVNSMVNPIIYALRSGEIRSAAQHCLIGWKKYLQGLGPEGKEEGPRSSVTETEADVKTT
Experiment: Agonist activity at CB2R in LPS induced mouse BV2 cells assessed as decrease in IL-1beta secretion at 10 uM preincubated for 30 mins followed by LPS stimulation for 4 hrs by ELISA
Type: cell-based
Conditions: BV-2, filed as agonist, time 270.0 min
Outline: (§2)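 BV-2 murine microglia grown in high-glucose DMEM with 10% FBS. Treatments in FBS-free medium: test agonist 10 μM for 30 min, then LPS 5 μg/ml for 4 h; SR144528 10 μM given 15 min before agonist. DMSO ≤0.1% final. Medium spun 10 min at 1000×g; IL-1β, IL-6, IL-10 quantified by ELISA; three independent experiments in duplicate.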

| SMILES | Activity |
| --- | --- |
| CCCC(C)(C)c1ccc2c(c1)OC(C)(C)[C@@H]1CC=C(C)C[C@@H]21 | Active |

Organism: Homo sapiens
Experiment: Selectivity index, ratio of Ki for human CB1R expressed in CHO cell membranes to Ki for human CB2R expressed in CHO cell membranes
Type: cell-based
Conditions: not given

| SMILES | Ratio Ki |
| --- | --- |
| Cc1c(Cl)cc(C(=O)NC2CCCCCC2)c(=O)n1Cc1ccc(F)cc1 | 0.86 |
| Cc1ccc(C(=O)NC2CCCCCC2)c(OCc2ccc(F)cc2)n1 | 0.49 |
| Cc1c(F)cc(C(=O)NC2CCCCCC2)c(=O)n1Cc1ccc(F)cc1 | 0.86 |

Biological target: T1, Cannabinoid receptor 2
Experiment: Displacement of [3H]CP55940 from recombinant human CB2R expressed in CHO cell membranes incubated for 90 mins
Design: species or system Membrane
Conditions: not given

| SMILES | Ki [nM] |
| --- | --- |
| Cc1c(Cl)cc(C(=O)NC2CCCCCC2)c(=O)n1Cc1ccc(F)cc1 | 4.3 |
| Cc1ccc(C(=O)NC2CCCCCC2)c(=O)n1Cc1ccc(F)cc1 | 4.7 |
| Cc1ccc(C(=O)NC2CCCCCC2)c(OCc2ccc(F)cc2)n1 | 33.9 |
| Cc1nc(OCc2ccc(F)cc2)c(C(=O)NC2CCCCCC2)cc1Br | 1.5 |
| Cc1c(F)cc(C(=O)NC2CCCCCC2)c(=O)n1Cc1ccc(F)cc1 | 5.7 |

Biological target: T2, Monoglyceride lipase (Homo sapiens, UniProt Q99685)
T2 sequence (Q99685 whole entry): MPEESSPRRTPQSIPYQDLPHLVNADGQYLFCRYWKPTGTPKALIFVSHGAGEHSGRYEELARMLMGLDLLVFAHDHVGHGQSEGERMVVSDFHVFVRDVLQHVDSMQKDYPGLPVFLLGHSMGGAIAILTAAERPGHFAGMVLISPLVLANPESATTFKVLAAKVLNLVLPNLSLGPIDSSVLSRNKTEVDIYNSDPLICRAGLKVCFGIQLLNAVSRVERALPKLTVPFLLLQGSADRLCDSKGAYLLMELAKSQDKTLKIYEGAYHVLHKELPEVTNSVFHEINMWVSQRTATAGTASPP
Experiment: Inhibition of MAGL in human U937 cells using [glycerol-1,2,3-3H]2-OG as substrate preincubated for 15 mins followed by substrate addition and measured after 15 mins by liquid scintillation spectroscopy
Type: cell-based, U-937
Conditions: not given
Outline: (§3)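 Intact U937 cells, 10^6 per condition, pre-incubated with compound 15 min at 37 °C with shaking (screen at 10 μM; full curves for hits). Substrate: 1 μM AEA with 1 nM [3H]AEA (FAAH) or 10 μM 2-OG with 5 nM [3H]2-OG (MAGL), 15 min at 37 °C. Stopped with CHCl3:MeOH 1:1, aqueous tritium counted; mean ± SD, ≥3 experiments in triplicate.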

| SMILES | IC50 [nM] |
| --- | --- |
| Cc1c(Cl)cc(C(=O)NC2CCCCCC2)c(=O)n1Cc1ccc(F)cc1 | > 10000 |
| Cc1ccc(C(=O)NC2CCCCCC2)c(=O)n1Cc1ccc(F)cc1 | > 10000 |
| Cc1ccc(C(=O)NC2CCCCCC2)c(OCc2ccc(F)cc2)n1 | > 10000 |
| Cc1nc(OCc2ccc(F)cc2)c(C(=O)NC2CCCCCC2)cc1Br | > 10000 |
| Cc1c(F)cc(C(=O)NC2CCCCCC2)c(=O)n1Cc1ccc(F)cc1 | > 10000 |

Biological target: T3, Cannabinoid receptor 1 (Homo sapiens, UniProt P21554)
T3 sequence (P21554 whole entry): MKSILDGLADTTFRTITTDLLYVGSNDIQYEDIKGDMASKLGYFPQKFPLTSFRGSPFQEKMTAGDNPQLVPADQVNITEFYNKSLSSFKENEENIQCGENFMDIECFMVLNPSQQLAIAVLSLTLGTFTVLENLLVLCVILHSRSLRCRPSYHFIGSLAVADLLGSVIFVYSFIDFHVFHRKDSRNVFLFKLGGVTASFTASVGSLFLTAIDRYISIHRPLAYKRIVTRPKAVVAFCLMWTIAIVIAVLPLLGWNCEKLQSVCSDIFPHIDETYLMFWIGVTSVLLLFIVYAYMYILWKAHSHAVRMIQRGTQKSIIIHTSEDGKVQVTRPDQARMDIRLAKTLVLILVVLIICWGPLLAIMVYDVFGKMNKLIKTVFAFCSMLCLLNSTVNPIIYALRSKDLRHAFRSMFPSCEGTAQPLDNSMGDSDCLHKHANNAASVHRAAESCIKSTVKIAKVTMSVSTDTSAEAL
Experiment: Agonist activity at human CB1R expressed in CHO cell membranes after 90 mins by [35S]GTPgammaS assay
Type: functional, Membrane
Conditions: not given
Outline: as §1

| SMILES | EC50 [nM] |
| --- | --- |
| Cc1c(Cl)cc(C(=O)NC2CCCCCC2)c(=O)n1Cc1ccc(F)cc1 | 1.12 |
| Cc1ccc(C(=O)NC2CCCCCC2)c(=O)n1Cc1ccc(F)cc1 | 40.4 |
| Cc1ccc(C(=O)NC2CCCCCC2)c(OCc2ccc(F)cc2)n1 | 86.2 |
| Cc1nc(OCc2ccc(F)cc2)c(C(=O)NC2CCCCCC2)cc1Br | 586 |
| Cc1c(F)cc(C(=O)NC2CCCCCC2)c(=O)n1Cc1ccc(F)cc1 | 43.2 |

Biological target: T4, Lysophosphatidylserine lipase ABHD12 (Homo sapiens, UniProt Q8N2K0)
T4 sequence (Q8N2K0 whole entry): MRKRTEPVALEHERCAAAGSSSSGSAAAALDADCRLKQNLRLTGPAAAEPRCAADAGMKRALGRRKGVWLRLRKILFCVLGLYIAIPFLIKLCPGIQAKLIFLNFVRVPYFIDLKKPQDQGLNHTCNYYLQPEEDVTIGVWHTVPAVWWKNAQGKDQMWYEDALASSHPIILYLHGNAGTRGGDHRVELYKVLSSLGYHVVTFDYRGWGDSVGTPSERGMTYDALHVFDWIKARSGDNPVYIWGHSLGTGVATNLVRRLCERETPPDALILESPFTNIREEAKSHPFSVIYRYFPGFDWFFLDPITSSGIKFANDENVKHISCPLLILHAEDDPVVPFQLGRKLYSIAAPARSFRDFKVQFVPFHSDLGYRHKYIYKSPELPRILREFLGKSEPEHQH
Experiment: Inhibition of human ABHD12 expressed in HEK293 cells using 2-OG as substrate preincubated for 30 mins followed by substrate addition and measured after 5 mins by liquid scintillation spectroscopy
Type: cell-based
Conditions: not given
Outline: (§4)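 Homogenates (40 µg) from HEK293 stably expressing hABHD6 or hABHD12 pre-incubated with compound 30 min at 37 °C in […], 0.1% BSA, pH 7.6; then 10 μM 2-OG for 5 min at 37 °C. Aqueous phase tritium counted after CHCl3:MeOH stop; no-enzyme blanks and non-transfected HEK293 hydrolysis subtracted. Controls WWL70 10 μM, THL 20 μM.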

| SMILES | IC50 [nM] |
| --- | --- |
| Cc1c(Cl)cc(C(=O)NC2CCCCCC2)c(=O)n1Cc1ccc(F)cc1 | > 10000 |
| Cc1ccc(C(=O)NC2CCCCCC2)c(=O)n1Cc1ccc(F)cc1 | > 10000 |
| Cc1ccc(C(=O)NC2CCCCCC2)c(OCc2ccc(F)cc2)n1 | > 10000 |
| Cc1nc(OCc2ccc(F)cc2)c(C(=O)NC2CCCCCC2)cc1Br | 2100 |
| Cc1c(F)cc(C(=O)NC2CCCCCC2)c(=O)n1Cc1ccc(F)cc1 | > 10000 |

Biological target: T5, Monoacylglycerol lipase ABHD6 (Homo sapiens, UniProt Q9BV23)
T5 sequence (Q9BV23 whole entry): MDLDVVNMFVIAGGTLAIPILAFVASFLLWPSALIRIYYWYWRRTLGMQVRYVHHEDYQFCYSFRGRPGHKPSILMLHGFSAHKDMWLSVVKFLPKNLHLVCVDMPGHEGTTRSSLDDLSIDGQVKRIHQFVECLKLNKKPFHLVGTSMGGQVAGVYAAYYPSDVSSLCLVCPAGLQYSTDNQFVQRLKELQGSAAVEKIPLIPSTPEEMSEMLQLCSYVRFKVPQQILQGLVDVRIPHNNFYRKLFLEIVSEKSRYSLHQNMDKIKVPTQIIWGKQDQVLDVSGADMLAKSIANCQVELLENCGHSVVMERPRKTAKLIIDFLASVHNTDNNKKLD
Experiment: Inhibition of human ABHD6 expressed in HEK293 cells using 2-OG as substrate preincubated for 30 mins followed by substrate addition and measured after 5 mins by liquid scintillation spectroscopy
Type: cell-based
Conditions: not given
Outline: as §4

| SMILES | IC50 [nM] |
| --- | --- |
| Cc1c(Cl)cc(C(=O)NC2CCCCCC2)c(=O)n1Cc1ccc(F)cc1 | > 10000 |
| Cc1ccc(C(=O)NC2CCCCCC2)c(=O)n1Cc1ccc(F)cc1 | > 10000 |
| Cc1ccc(C(=O)NC2CCCCCC2)c(OCc2ccc(F)cc2)n1 | > 10000 |
| Cc1nc(OCc2ccc(F)cc2)c(C(=O)NC2CCCCCC2)cc1Br | > 10000 |
| Cc1c(F)cc(C(=O)NC2CCCCCC2)c(=O)n1Cc1ccc(F)cc1 | > 10000 |

Biological target: T6, Fatty-acid amide hydrolase 1 (Homo sapiens, UniProt O00519)
T6 sequence (O00519 whole entry): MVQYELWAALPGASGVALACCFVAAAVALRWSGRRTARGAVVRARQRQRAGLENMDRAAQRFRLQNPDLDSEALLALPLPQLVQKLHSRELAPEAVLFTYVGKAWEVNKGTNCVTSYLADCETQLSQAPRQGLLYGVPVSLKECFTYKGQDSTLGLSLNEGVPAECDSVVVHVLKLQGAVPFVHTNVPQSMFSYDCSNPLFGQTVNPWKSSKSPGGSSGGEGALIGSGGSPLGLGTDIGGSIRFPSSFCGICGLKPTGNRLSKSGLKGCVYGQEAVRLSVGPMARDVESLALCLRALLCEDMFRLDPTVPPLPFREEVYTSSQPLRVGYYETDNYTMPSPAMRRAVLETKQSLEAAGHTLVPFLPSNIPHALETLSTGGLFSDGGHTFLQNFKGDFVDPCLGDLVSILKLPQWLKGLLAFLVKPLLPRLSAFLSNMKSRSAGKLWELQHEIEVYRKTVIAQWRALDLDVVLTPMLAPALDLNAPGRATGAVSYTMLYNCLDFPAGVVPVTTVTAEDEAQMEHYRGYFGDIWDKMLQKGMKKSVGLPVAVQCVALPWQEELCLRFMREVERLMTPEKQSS
Experiment: Inhibition of FAAH in human U937 cells using [ethanolamine-1-3H]AEA as substrate preincubated for 15 mins followed by substrate addition and measured after 15 mins by liquid scintillation spectroscopy
Type: cell-based, U-937
Conditions: not given
Outline: as §3

| SMILES | IC50 [nM] |
| --- | --- |
| Cc1c(Cl)cc(C(=O)NC2CCCCCC2)c(=O)n1Cc1ccc(F)cc1 | 5900 |
| Cc1ccc(C(=O)NC2CCCCCC2)c(=O)n1Cc1ccc(F)cc1 | > 10000 |
| Cc1ccc(C(=O)NC2CCCCCC2)c(OCc2ccc(F)cc2)n1 | > 10000 |
| Cc1nc(OCc2ccc(F)cc2)c(C(=O)NC2CCCCCC2)cc1Br | > 10000 |
| Cc1c(F)cc(C(=O)NC2CCCCCC2)c(=O)n1Cc1ccc(F)cc1 | > 10000 |

Biological target: Cannabinoid receptor 2 (Mus musculus) (UniProt P47936)
Experiment: Agonist activity at CB2R in LPS induced mouse BV2 cells assessed as decrease in IL6 secretion at 10 uM preincubated for 30 mins followed by LPS stimulation for 4 hrs by ELISA
Type: cell-based
Conditions: BV-2, filed as agonist, time 270.0 min
Outline: as §2

| SMILES | Activity |
| --- | --- |
| CCCC(C)(C)c1ccc2c(c1)OC(C)(C)[C@@H]1CC=C(C)C[C@@H]21 | Active |

Biological target: Cannabinoid receptor 2 (Mus musculus) (UniProt P47936)
Experiment: Agonist activity at CB2R in LPS induced mouse BV2 cells assessed as increase in IL-10 secretion at 10 uM preincubated for 30 mins followed by LPS stimulation for 4 hrs by ELISA
Type: cell-based
Conditions: BV-2, filed as agonist, time 270.0 min
Outline: as §2

| SMILES | Activity |
| --- | --- |
| CCCC(C)(C)c1ccc2c(c1)OC(C)(C)[C@@H]1CC=C(C)C[C@@H]21 | Active |

Biological target: T3, Cannabinoid receptor 1
Experiment: Displacement of [3H]CP55940 from recombinant human CB1R expressed in CHO cell membranes incubated for 90 mins
Design: species or system Membrane
Conditions: not given

| SMILES | Ki [nM] |
| --- | --- |
| Cc1c(Cl)cc(C(=O)NC2CCCCCC2)c(=O)n1Cc1ccc(F)cc1 | 3.7 |
| Cc1ccc(C(=O)NC2CCCCCC2)c(=O)n1Cc1ccc(F)cc1 | 37.7 |
| Cc1ccc(C(=O)NC2CCCCCC2)c(OCc2ccc(F)cc2)n1 | 16.6 |
| Cc1nc(OCc2ccc(F)cc2)c(C(=O)NC2CCCCCC2)cc1Br | 76.1 |
| Cc1c(F)cc(C(=O)NC2CCCCCC2)c(=O)n1Cc1ccc(F)cc1 | 4.9 |

Source: ChEMBL document CHEMBL4706601, “The endocannabinoid system dual-target ligand N-cycloheptyl-1,2-dihydro-5-bromo-1-(4-fluorobenzyl)-6-methyl-2-oxo-pyridine-3-carboxamide improves disease severity in a mouse model of multiple sclerosis” (Eur J Med Chem, 2020)
